Screen size: about 3,500 compounds; about 1,400 (40%) were called active.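 How the source made its calls: active means activation above the solvent-only control well mean plus 3 SD, averaged across control plates (cut at about 5.2% in these data); inactive means the rest.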 So high a share suggests a set chosen from earlier hits. These entries were drawn from the full list.
Assay: GAL4-VP16 luciferase reporter activation, counter-screen for SMARCA2 (BRM) activator project, cell-based, pG5luc, luminescence, high throughput (AID 686939)
Conditions: HEK293 GAL4-VP16 pG5luc reporter, at 9.1 µM, active compounds read high, scaled: DMSO wells 0%, SAHA wells 100%
Outline: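 Assay system: 293 cells carrying GAL4-VP16 plus UAS-luciferase reporter | Read-out basis: Percent activation scaled between DMSO (0%) and SAHA (100%) control medians | Times: 24 h exposure, 37 °C, 5% CO2, One-Glo 15 min RT | Signal: Luciferase luminescence after One-Glo reagent addition | Compound: One dose, 9.1 µM nominal | Repeats: Each compound tested in triplicate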
For `Cc1ccccc1C#CC1=CC(=O)CC(C)(C)C1`, the activation was 1.83% (inactive). For `COc1cccc(-c2nc3cc(C)ccc3o2)c1`, the activation was 3.74% (inactive). In the case of `O=C(NC1CCCC1)C(=O)c1c[nH]c2ccccc12`, the activation is reported as 6.44% (active). With `Cn1cc(/C=C/C(=O)N2CCCC(C(=O)c3ccc(C(F)(F)F)cc3)C2)cn1` (stereo not given) the activation was 0.52% (inactive). In the case of `COc1ccc(/C=C/C(=O)Nc2ccc(C34CC5CC(CC(O)(C5)C3)C4)cc2)cc1OC`, the activation is reported as 16.6% (active). With `CCNC(=S)N1CCN(c2ncccn2)CC1` the activation was -0.27% (inactive). With `CCOC(=O)Nc1ccc(NC(=O)OCC)cc1` the activation was 2.67% (inactive). With `Fc1ccc(/C=N/Nc2nc(-c3cccnc3)nc3ccccc23)cc1` the activation was 8.57% (active). For `Cc1cccc(-n2c(O)c(C=Nc3ccccc3N)c(=O)[nH]c2=O)c1`, the activation was 6.14% (active). In the case of `COc1ccc2nc(/N=C(\N)NC(=O)Nc3ccccc3)nc(C)c2c1`, the activation is reported as -0.04% (inactive). In the case of `Cc1nc(-c2nnc(SCC(=O)Nc3cc(C(F)(F)F)cc(C(F)(F)F)c3)n2C)cs1`, the activation is reported as -1.04% (inactive). With `COc1ccc(OCCCC(=O)NCCc2ccccc2)cc1` the activation was 1.27% (inactive). For `CCOc1cc(NC(=S)NCCCOC)c(OCC)cc1NC(=O)c1ccco1`, the activation was -0.82% (inactive). With `CC(=O)Nc1ccc(Nc2c3ccccc3nc3ccccc23)cc1` the activation was 1.5% (inactive). With `Cc1ccc(NC(=O)C(=O)NCc2ccco2)c(C)c1` the activation was 5.75% (active). For `CN(C)S(=O)(=O)c1ccc2oc(SCC(=O)Nc3ccccc3F)nc2c1`, the activation was 13.2% (active). For `Cc1n[nH]c(=O)nc1N/N=C/c1cccs1`, the activation was 2.94% (inactive). In the case of `CC1(C(=O)NS(=O)(=O)C2CC2)CCCN(C(=O)CSc2ccccc2)C1` (stereo not given), the activation is reported as -0.05% (inactive). In the case of `COCC(C)n1c(SCc2ccc(C(=O)OC)o2)nc2ccccc2c1=O` (stereo not given), the activation is reported as 2.22% (inactive). With `CC1CCCCN1C(=S)NCc1ccccc1` (stereo not given) the activation was -0.22% (inactive). With `COc1ccc(/C=N/NC(=O)c2cc(-c3cccc(C)c3)nc3ccccc23)cc1O` the activation was 7.74% (active). With `O=C(CSc1nc2ccccc2[nH]1)c1cccs1` the activation was 13.1% (active). For `COC(=O)Cc1nnn2c1[C@H](C)[C@H](c1ccccc1[N+](=O)[O-])OCC2`, the activation was 1.5% (inactive). For `COc1cccc(C(=O)Nc2nc3ccc(S(C)(=O)=O)cc3s2)c1`, the activation was 5.21% (active). For `Cc1ccnc(Nc2nc3ccccc3s2)n1`, the activation was 3.74% (inactive). With `O=C(Nc1nnc(CCc2ccccc2)s1)C1CCCO1` (stereo not given) the activation was 0.86% (inactive). For `Cc1cc(C(=O)NNC(=S)Nc2ccccc2C)cs1`, the activation was 8.68% (active). For `CCCn1nc(C(=O)Nc2ccc3nc(C)sc3c2)c2ccccc2c1=O`, the activation was -0.78% (inactive). For `O=C(c1cccs1)C1C(c2ccc(Br)cc2)NC(=S)NC1(O)C(F)(F)F` (stereo not given), the activation was 2.08% (inactive). For `CCCCc1ccc(NC(=S)N2CCCC(CO)C2)cc1` (stereo not given), the activation was 10.3% (active). In the case of `CCCCn1nnnc1C(c1cc2ccccc2o1)N(C)Cc1ccc(Cl)c(Cl)c1` (stereo not given), the activation is reported as 1.67% (inactive). For `COc1ccc(-c2csc(Cc3nc(O)cs3)n2)cc1`, the activation was 19.6% (active). For `Cc1ccc(C(=O)CSc2ccccc2C(=O)O)cc1`, the activation was 6.75% (active). For `CC(=O)c1ccc(NC(=O)c2sc3nc4n(c(=O)c3c2C)CCCCC4)cc1`, the activation was 9.18% (active). With `O=C(Nc1ccc2c(c1)CCC2)c1ccc(Br)s1` the activation was 5.57% (active). In the case of `CC(C)Cc1nnc(NC(=O)CCNC(=O)c2ccccc2Cl)s1`, the activation is reported as -0.47% (inactive). In the case of `CN(C)c1nc(=Nc2cccc(Cl)c2)ss1`, the activation is reported as 1.47% (inactive). For `CCC(=O)Nc1ccc2nn(-c3ccc(F)cc3)nc2c1`, the activation was 7.66% (active). In the case of `c1ccc2cc3c(NCCN4CCOCC4)ccnc3cc2c1`, the activation is reported as 0.84% (inactive). With `COc1ccc(N=C(C)c2sc3ccccc3c2O)cc1` the activation was 6.57% (active). With `Fc1ccc(CNc2nc3ccccc3n3nnnc23)cc1` the activation was 2.47% (inactive). In the case of `N#Cc1ccccc1NC(=O)c1cccc(COc2ccc(Cl)cc2Cl)c1`, the activation is reported as 21.9% (active). With `CCCn1c(=O)c2ccccc2n2c(SCC(=O)/C(C#N)=C(\C)N)nnc12` the activation was -0.93% (inactive). With `Cc1cc(C)n2nc(CNS(=O)(=O)c3c(F)c(F)c(F)c(F)c3F)nc2n1` the activation was 1.55% (inactive). With `NS(=O)(=O)c1ccccc1NC(=O)c1c(O)c2ccccc2[nH]c1=O` the activation was 14.3% (active). For `COc1ccc(C(=O)N/N=c2\oc3ccccc3cc2C(N)=O)cc1`, the activation was 2.08% (inactive). In the case of `COc1cc(/C=N/NC(=O)c2ccccc2)ccc1OS(=O)(=O)c1ccccc1`, the activation is reported as 0.14% (inactive). With `Cc1cc2oc3ccc(NCCC4CCCN4C)cc3c(=O)c2cc1C` (stereo not given) the activation was 6.3% (active). For `O=C(NCC1CCCO1)c1cc2c(s1)CCCC2` (stereo not given), the activation was 10.9% (active). For `COC(=O)c1sc(-c2ccc(C(C)(C)C)cc2)cc1NC(=O)/C=C/C(=O)O`, the activation was 4.46% (inactive). With `Cc1cc(C)c2nc(NC(=O)C3CCCO3)sc2c1` (stereo not given) the activation was 7.97% (active). In the case of `CC(=O)Oc1ccc(C(=O)Nc2nccs2)cc1`, the activation is reported as 5% (inactive). With `Cc1noc(C)c1S(=O)(=O)N(C)C[C@H]1Oc2c(NC(=O)Nc3ccc4c(c3)OCO4)cccc2C(=O)N([C@H](C)CO)C[C@@H]1C` the activation was 0.03% (inactive). With `CC1CCCCC1NC(=O)CN1CCC(O)(c2ccc3c(c2)OCO3)CC1` (stereo not given) the activation was 4.35% (inactive). For `CC(C)CCNC(=O)c1ccc2c(Cl)c3c(nc2c1)CCC3`, the activation was 9.88% (active). In the case of `COCC1CCN(C(=O)C2CCC(=O)N(Cc3cccc(C(F)(F)F)c3)C2)CC1` (stereo not given), the activation is reported as 1.34% (inactive). In the case of `COc1ccc(NC(=O)c2sccc2SCC#N)cc1`, the activation is reported as 2.71% (inactive). With `CN(C)CCNC(=O)c1ccc(Cl)c2cc3ccccc3nc12` the activation was 10.7% (active). With `Cc1ccsc1-c1nc(CSCC(=O)NCCN2CCCC2)c(C)o1` the activation was 0.41% (inactive). With `COc1cccc(C(=O)Nc2cc3c(cc2Br)OCCCO3)c1` the activation was 9.44% (active). With `CCCSC(=S)NC1CCS(=O)(=O)C1` (stereo not given) the activation was -1.45% (inactive). In the case of `CC(C)(C)NC(=O)C(CCc1ccccc1)n1c(=O)c(-c2ccccc2)nc2ccccc21` (stereo not given), the activation is reported as 0.34% (inactive). With `O=C(NCc1ccccn1)c1cnc2sccn2c1=O` the activation was 2.95% (inactive). With `CN(C)CCNC(=O)c1cccc(-c2cnc3c(NC=O)cc(-c4cccc(C(F)(F)F)c4)cn23)c1` the activation was 1.42% (inactive). For `COc1ccc(-c2cc3ncccc3cn2)cc1`, the activation was 9.76% (active).

From PubChem BioAssay AID686939 (The Scripps Research Institute Molecular Screening Center, 2013)
